Calls of active or inactive are those of the source. No cut-off for these calls is given here.
Columns and labels:
Rattus norvegicus [1] = assay: Antiinflammatory activity in rat assessed as inhibition of cotton pellet-induced granuloma weight administered topically measured per pellet; assay type: functional
In short: (§1)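 Cotton-pellet granuloma test in rats; compounds suspended in 0.5% aqueous carboxymethylcellulose applied directly to the pellets, doses up to 40 µg/pellet; at least eight rats per dose. Granuloma and thymus weights converted to mg/100 g body weight. ED30 (30% inhibition) derived from log dose–response least-squares lines with 95% confidence limits, or approximated from eye-fit linear plots.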

Rattus norvegicus [2] = assay: Thymolytic activity in rat assessed as inhibition of thymus weight administered topically measured per pellet; assay type: organism-based; conditions: in vivo, topical_or_ocular; in short: as §1
Rattus norvegicus [3] = assay: Thymolytic activity in po dosed rat assessed as inhibition of thymus weight administered bid for 7 days; assay type: organism-based; conditions: in vivo, 168 h
In short: (§2)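 Rat cotton-pellet granuloma test; compounds suspended in 0.5% carboxymethylcellulose in water given orally daily for seven consecutive days, doses up to 12.5 mg/kg die; at least eight rats per dose. Granuloma and thymus weights expressed as mg/100 g body weight. ED30 (30% inhibition) from log dose–response least-squares regression with 95% confidence limits, or extrapolated from eye-fit plots.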

Rattus norvegicus [4] = assay: Antiinflammatory activity in po dosed rat assessed as inhibition of cotton pellet-induced granuloma weight administered bid for 7 days; assay type: functional, organism-based; in short: as §2
Rattus norvegicus [5] = assay: Mineralocorticoid activity in rat assessed as sodium retention up to 1 mg/kg, sc; assay type: ADME, organism-based; design: dose 1 mg/kg, route subcutaneous; conditions: in vivo

ED30 (Rattus norvegicus [2]) [µg]	Compound	ED30 (Rattus norvegicus [1]) [µg]	Activity (Rattus norvegicus [3])	Activity (Rattus norvegicus [4])	Activity (Rattus norvegicus [5])
> 40	CC(=O)OCC(=O)[C@@]1(O)CC[C@H]2[C@@H]3C[C@@H](F)C4=CC(=O)C(Cl)=C[C@]4(C)[C@@]3(F)[C@@H](O)C[C@@]21C	9			
> 40	CC(=O)OCC(=O)[C@@]1(OC(C)=O)CC[C@H]2[C@@H]3C[C@@H](F)C4=CC(=O)C=C[C@]4(C)[C@@]3(F)[C@@H](O)C[C@@]21C	40	Non-toxic		
40	CC(=O)OCC(=O)[C@@]1(OC(C)=O)CC[C@H]2[C@@H]3C[C@H](F)C4=CC(=O)C(Cl)=C[C@]4(C)[C@@]3(F)[C@@H](O)C[C@@]21C	>40	Non-toxic	inactive	
> 40	CC(=O)OCC(=O)[C@@]1(O)CC[C@H]2[C@@H]3C[C@@H](F)C4=CC(=O)C=C[C@]4(C)[C@@]3(F)[C@@H](O)C[C@@]21C	>40			
5	CC1(C)O[C@@H]2C[C@H]3[C@@H]4C[C@H](F)C5=CC(=O)C=C[C@]5(C)[C@@]4(F)[C@@H](O)C[C@]3(C)[C@]2(C(=O)CO)O1 [FLUOCINOLONE ACETONIDE]	1.02			
20	CC(=O)OCC(=O)[C@@]1(O)CC[C@H]2[C@@H]3C[C@H](F)C4=CC(=O)C=C[C@]4(C)[C@@]3(F)[C@@H](O)C[C@@]21C	40			
> 40	C[C@]12C=CC(=O)C=C1[C@H](F)C[C@H]1[C@@H]3CC[C@](O)(C(=O)CO)[C@@]3(C)C[C@H](O)[C@@]12F	>40			
> 40	C[C@]12C=C(Cl)C(=O)C=C1[C@H](F)C[C@H]1[C@@H]3CC[C@](O)(C(=O)CO)[C@@]3(C)C[C@H](O)[C@@]12F	>40			
> 40	C[C@]12C=C(Br)C(=O)C=C1[C@H](F)C[C@H]1[C@@H]3CC[C@](O)(C(=O)CO)[C@@]3(C)C[C@H](O)[C@@]12F	>40			
> 40	CC(=O)OCC(=O)[C@@]1(O)CC[C@H]2[C@@H]3C[C@@H](F)C4=CC(=O)C(Br)=C[C@]4(C)[C@@]3(F)[C@@H](O)C[C@@]21C	40			
> 40	CC(=O)OCC(=O)[C@@]1(OC(C)=O)CC[C@H]2[C@@H]3C[C@@H](F)C4=CC(=O)C(Cl)=C[C@]4(C)[C@@]3(F)[C@@H](O)C[C@@]21C	0.45	Non-toxic	inactive	
20	C[C@]12C=CC(=O)C=C1[C@@H](F)C[C@H]1[C@@H]3CC[C@](O)(C(=O)CO)[C@@]3(C)C[C@H](O)[C@@]12F	40			
5	CC(=O)OCC(=O)[C@@]1(OC(C)=O)CC[C@H]2[C@@H]3C[C@H](F)C4=CC(=O)C=C[C@]4(C)[C@@]3(F)[C@@H](O)C[C@@]21C	0.1	Non-toxic	inactive	

Compound	ED30 (Rattus norvegicus [2]) [µg]	ED30 (Rattus norvegicus [1]) [µg]	Activity (Rattus norvegicus [3])	Activity (Rattus norvegicus [4])	Activity (Rattus norvegicus [5])
CC(=O)OCC(=O)[C@@]1(OC(C)=O)CC[C@H]2[C@@H]3C[C@@H](F)C4=CC(=O)C(Br)=C[C@]4(C)[C@@]3(F)[C@@H](O)C[C@@]21C [HALOPREDONE ACETATE]	> 1000	0.01	Non-toxic	inactive	Non-toxic
CC(=O)OCC(=O)[C@@]1(OC(C)=O)CC[C@H]2[C@@H]3C[C@H](F)C4=CC(=O)C(Br)=C[C@]4(C)[C@@]3(F)[C@@H](O)C[C@@]21C	> 40	>40	Non-toxic	inactive	

From ChEMBL document CHEMBL3244040, “Synthesis and topical antiinflammatory properties of 17,21-bis(acetyloxy)-6beta,9-difluoro-11beta-hydroxypregna-1,4-diene-3,20-dione and related 2-halogenated compounds” (J Med Chem, 1977)
